ChEMBL document CHEMBL4118097, “Selective Inhibitors of Dual Leucine Zipper Kinase (DLK, MAP3K12) with Activity in a Model of Alzheimer's Disease” (J Med Chem, 2017)

Assays:
[1] = target: T1, Mitogen-activated protein kinase kinase kinase 12 (Homo sapiens, UniProt Q12852); experiment: Binding affinity to N-terminally GST-tagged wild type human DLK (1 to 520 residues) expressed in sf21 insect cells using N-terminally His-tagged MKK4 K131M as substrate after 60 mins in presence of ATP by TR-FRET assay
T1 sequence (Q12852 whole entry): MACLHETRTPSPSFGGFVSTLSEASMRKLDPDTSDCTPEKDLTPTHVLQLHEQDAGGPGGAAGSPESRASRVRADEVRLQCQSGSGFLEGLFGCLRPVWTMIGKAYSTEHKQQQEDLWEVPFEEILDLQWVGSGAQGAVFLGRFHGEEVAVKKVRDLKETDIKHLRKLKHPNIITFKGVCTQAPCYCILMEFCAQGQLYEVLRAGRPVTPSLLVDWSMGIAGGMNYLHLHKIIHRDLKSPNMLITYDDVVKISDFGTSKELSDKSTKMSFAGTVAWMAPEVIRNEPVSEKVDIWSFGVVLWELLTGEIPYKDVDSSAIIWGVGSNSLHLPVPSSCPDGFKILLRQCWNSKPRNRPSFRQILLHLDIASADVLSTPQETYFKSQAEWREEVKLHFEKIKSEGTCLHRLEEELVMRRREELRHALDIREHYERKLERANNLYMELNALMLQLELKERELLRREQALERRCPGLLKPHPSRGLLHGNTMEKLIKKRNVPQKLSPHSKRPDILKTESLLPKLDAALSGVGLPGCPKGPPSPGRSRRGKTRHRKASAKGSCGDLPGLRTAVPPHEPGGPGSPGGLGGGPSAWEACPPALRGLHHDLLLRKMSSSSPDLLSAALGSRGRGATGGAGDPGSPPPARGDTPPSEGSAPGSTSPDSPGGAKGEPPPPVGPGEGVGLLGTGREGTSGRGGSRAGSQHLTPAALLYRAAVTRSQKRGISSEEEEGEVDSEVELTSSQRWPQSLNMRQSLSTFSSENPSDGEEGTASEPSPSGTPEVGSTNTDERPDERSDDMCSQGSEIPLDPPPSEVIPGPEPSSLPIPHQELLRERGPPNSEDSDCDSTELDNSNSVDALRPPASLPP

[2] = target: Dual specificity tyrosine-phosphorylation-regulated kinase 3 (Homo sapiens) (UniProt O43781); experiment: Inhibition of full length recombinant GST-tagged human DYRK3 expressed in baculovirus expression system at 1 uM by FRET assay relative to control
[3] = target: Serine/threonine-protein kinase Chk2 (Homo sapiens) (UniProt O96017); experiment: Inhibition of recombinant full length His-tagged human CHK2 expressed in baculovirus expression system at 1 uM by FRET assay relative to control
[4] = target: Bone morphogenetic protein receptor type-1A (Homo sapiens) (UniProt P36894); experiment: Inhibition of recombinant full length N-terminal GST-tagged human BMPR1A catalytic domain expressed in insect cells at 1 uM by FRET assay relative to control
[5] = target: Leukocyte tyrosine kinase receptor (Homo sapiens) (UniProt P29376); experiment: Inhibition of recombinant GST-tagged human LTK cytoplasmic domain (440 to 864 residues) expressed in baculovirus expression system at 1 uM by FRET assay relative to control
How it was run: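 Part of a 220-kinase panel run at a single concentration of 1 μM. Z′-LYTE format: phosphorylation of a labelled peptide read by FRET. Values reported as percent inhibition.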

[6] = target: Insulin receptor-related protein (Homo sapiens) (UniProt P14616); experiment: Inhibition of recombinant GST-tagged human IRR cytoplasmic domain (944 to 1297 residues) expressed in baculovirus expression system at 1 uM by FRET relative to control
How it was run: (§1)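 Single-point screen at 1 μM compound in a 220-kinase panel run by Life Technologies (SelectScreen). Z′-LYTE format: phosphorylation of a labeled peptide substrate read by FRET. Values are reported as percent inhibition.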

[7] = target: Fibroblast growth factor receptor 4 (Homo sapiens) (UniProt P22455); experiment: Inhibition of recombinant His-tagged human FGFR4 cytoplasmic domain expressed in baculovirus expression system at 1 uM by FRET assay relative to control; how it was run: as §1
[8] = target: Tyrosine-protein kinase Fes/Fps (Homo sapiens) (UniProt P07332); experiment: Inhibition of recombinant full length His-tagged human FES cytoplasmic domain expressed in baculovirus expression system at 1 uM by FRET assay relative to control
[9] = target: Ephrin type-A receptor 8 (Homo sapiens) (UniProt P29322); experiment: Inhibition of recombinant GST-tagged human EphA8 cytoplasmic domain expressed in baculovirus expression system at 1 uM by FRET assay relative to control; how it was run: as §1
[10] = target: Serine/threonine-protein kinase PAK 3 (Homo sapiens) (UniProt O75914); experiment: Inhibition of recombinant full length His-tagged human PAK3 expressed in baculovirus expression system at 1 uM by FRET assay relative to control
[11] = target: Mitogen-activated protein kinase 11 (Homo sapiens) (UniProt Q15759); experiment: Inhibition of recombinant full length His-tagged human p38beta expressed in baculovirus expression system at 1 uM by FRET assay relative to control
[12] = target: Serine/threonine-protein kinase NLK (Homo sapiens) (UniProt Q9UBE8); experiment: Inhibition of recombinant full length GST-tagged human NLK expressed in baculovirus expression system at 1 uM by FRET assay relative to control
How it was run: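 Single-concentration screen at 1 μM in Life Technologies SelectScreen, across a 220-kinase panel. Z′-LYTE format measures phosphorylation of a labeled peptide by FRET. Results are reported as percent inhibition.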

[13] = target: TGF-beta receptor type-1 (Homo sapiens) (UniProt P36897); experiment: Inhibition of recombinant full length N-terminal GST-tagged human TGFBR1 (200 to 503 residues) expressed in baculovirus expression system at 1 uM by FRET assay relative to control
[14] = target: Ribosomal protein S6 kinase alpha-3 (Homo sapiens) (UniProt P51812); experiment: Inhibition of recombinant full length His-tagged human RSK2 expressed in baculovirus expression system at 1 uM by FRET assay relative to control
[15] = target: cGMP-dependent protein kinase 1 (Homo sapiens) (UniProt Q13976); experiment: Inhibition of PKG1alpha (unknown origin) at 1 uM by FRET assay relative to control
[16] = target: Mitogen-activated protein kinase 10 (Homo sapiens, UniProt P53779); experiment: Inhibition of recombinant full length GST-tagged human JNK3 expressed in baculovirus expression system by FRET assay
[17] = target: Adenosine receptor A2a (Homo sapiens) (UniProt P29274); experiment: Binding affinity to recombinant human A2A adenosine receptor at 10 uM relative to control
How it was run: (§2)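 Broad radioligand-binding and enzyme screening panel covering 42 targets (biogenic amine and neuropeptide receptors, ion channels, neurotransmitter transporters, acetylcholinesterase). Single test concentration of 10 μM. Results expressed as binding relative to control, with a hit defined as >50% of control.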

[18] = target: Adrenergic receptor alpha-2 (Homo sapiens) (UniProt P08913+P18825+P18089); experiment: Binding affinity to alpha2 adrenergic receptor (unknown origin) at 10 uM relative to control; assay type: protein assay; how it was run: as §2
[19] = target: Beta-1 adrenergic receptor (Homo sapiens) (UniProt P08588); experiment: Binding affinity to recombinant human beta1 adrenergic receptor at 10 uM relative to control; how it was run: as §2
Chain of Beta-1 adrenergic receptor (Homo sapiens) (P08588 whole entry, looked up): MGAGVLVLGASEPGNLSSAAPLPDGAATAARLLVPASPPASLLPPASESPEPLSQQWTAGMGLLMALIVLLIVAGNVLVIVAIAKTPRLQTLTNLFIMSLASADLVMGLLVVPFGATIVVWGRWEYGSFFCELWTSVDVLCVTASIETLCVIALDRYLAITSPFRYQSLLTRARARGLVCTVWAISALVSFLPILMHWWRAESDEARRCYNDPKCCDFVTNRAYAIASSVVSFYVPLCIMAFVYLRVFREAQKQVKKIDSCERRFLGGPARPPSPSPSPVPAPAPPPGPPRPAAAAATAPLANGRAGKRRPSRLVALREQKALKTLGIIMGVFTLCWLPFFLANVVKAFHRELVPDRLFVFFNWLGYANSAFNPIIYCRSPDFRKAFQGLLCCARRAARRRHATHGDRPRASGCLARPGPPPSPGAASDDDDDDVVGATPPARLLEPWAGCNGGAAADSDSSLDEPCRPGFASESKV

Chain of Mitogen-activated protein kinase 10 (P53779 whole entry): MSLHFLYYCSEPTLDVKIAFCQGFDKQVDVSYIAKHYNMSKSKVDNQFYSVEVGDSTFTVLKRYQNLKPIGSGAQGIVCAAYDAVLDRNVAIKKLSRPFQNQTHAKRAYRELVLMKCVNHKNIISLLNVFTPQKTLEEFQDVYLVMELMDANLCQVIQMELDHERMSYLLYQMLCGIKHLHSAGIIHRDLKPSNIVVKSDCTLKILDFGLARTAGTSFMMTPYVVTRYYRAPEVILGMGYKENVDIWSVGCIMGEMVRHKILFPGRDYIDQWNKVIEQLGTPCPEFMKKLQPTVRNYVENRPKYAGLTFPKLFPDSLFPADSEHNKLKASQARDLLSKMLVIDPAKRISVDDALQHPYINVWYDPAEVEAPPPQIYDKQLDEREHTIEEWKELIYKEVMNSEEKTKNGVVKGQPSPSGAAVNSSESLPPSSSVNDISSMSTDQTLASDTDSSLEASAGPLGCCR
Chain of Bone morphogenetic protein receptor type-1A (Homo sapiens) (P36894 whole entry, the tested form may be a part): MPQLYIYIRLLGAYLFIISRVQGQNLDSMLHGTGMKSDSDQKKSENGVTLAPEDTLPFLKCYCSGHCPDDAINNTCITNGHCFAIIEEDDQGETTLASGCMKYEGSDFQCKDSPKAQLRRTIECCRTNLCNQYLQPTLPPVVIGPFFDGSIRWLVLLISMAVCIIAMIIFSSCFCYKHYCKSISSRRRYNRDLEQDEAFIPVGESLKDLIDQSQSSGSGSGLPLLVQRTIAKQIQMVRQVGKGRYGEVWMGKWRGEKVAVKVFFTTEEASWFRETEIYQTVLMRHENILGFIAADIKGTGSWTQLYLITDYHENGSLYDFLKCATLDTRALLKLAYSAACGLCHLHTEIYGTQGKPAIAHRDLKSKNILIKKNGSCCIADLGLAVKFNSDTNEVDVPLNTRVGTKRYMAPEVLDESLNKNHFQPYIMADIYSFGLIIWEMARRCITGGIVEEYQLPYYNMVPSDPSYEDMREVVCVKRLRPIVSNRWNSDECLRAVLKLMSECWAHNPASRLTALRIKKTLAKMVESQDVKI
Chain of Serine/threonine-protein kinase PAK 3 (Homo sapiens) (O75914 whole entry, looked up): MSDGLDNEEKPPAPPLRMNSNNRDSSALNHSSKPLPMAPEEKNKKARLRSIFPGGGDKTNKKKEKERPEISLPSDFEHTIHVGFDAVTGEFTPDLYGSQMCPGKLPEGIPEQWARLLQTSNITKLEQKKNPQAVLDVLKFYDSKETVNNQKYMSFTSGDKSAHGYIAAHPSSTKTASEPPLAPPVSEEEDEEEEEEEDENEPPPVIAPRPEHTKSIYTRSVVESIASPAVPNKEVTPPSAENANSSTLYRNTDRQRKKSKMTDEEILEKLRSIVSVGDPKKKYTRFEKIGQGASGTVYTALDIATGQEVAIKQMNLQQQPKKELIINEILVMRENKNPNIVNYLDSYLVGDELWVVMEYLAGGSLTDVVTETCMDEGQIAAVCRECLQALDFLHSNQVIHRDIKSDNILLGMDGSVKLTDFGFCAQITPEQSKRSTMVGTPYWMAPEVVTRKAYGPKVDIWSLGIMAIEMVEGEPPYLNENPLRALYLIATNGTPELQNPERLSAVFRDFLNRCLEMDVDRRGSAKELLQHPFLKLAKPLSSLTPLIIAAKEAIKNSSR
Chain of Ephrin type-A receptor 8 (Homo sapiens) (P29322 whole entry, the tested form may be a part): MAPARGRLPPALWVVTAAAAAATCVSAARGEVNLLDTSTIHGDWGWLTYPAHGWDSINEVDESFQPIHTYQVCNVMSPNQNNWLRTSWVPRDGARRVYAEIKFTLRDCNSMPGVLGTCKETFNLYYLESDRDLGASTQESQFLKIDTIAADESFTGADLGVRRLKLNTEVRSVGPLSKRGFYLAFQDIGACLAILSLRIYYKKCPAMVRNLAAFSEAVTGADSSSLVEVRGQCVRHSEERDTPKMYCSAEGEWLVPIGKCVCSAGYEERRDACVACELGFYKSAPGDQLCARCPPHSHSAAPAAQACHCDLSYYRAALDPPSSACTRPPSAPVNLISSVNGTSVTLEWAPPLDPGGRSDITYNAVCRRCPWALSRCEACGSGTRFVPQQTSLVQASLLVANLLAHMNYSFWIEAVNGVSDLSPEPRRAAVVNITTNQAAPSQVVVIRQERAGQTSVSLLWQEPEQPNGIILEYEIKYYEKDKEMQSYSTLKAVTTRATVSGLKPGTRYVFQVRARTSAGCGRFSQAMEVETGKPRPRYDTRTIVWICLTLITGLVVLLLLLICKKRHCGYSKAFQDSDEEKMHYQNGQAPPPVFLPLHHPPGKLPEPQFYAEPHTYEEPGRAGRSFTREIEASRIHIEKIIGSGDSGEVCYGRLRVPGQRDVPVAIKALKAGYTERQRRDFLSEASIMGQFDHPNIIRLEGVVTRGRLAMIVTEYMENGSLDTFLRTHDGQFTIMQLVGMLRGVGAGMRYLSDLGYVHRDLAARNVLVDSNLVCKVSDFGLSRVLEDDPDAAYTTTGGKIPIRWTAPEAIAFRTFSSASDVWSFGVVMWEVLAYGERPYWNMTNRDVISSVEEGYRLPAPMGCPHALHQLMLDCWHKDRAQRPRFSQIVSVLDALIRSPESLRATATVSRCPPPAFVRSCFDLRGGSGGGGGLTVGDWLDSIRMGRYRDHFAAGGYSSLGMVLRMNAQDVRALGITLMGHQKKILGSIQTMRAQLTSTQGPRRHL
Chain of cGMP-dependent protein kinase 1 (Homo sapiens) (Q13976 whole entry): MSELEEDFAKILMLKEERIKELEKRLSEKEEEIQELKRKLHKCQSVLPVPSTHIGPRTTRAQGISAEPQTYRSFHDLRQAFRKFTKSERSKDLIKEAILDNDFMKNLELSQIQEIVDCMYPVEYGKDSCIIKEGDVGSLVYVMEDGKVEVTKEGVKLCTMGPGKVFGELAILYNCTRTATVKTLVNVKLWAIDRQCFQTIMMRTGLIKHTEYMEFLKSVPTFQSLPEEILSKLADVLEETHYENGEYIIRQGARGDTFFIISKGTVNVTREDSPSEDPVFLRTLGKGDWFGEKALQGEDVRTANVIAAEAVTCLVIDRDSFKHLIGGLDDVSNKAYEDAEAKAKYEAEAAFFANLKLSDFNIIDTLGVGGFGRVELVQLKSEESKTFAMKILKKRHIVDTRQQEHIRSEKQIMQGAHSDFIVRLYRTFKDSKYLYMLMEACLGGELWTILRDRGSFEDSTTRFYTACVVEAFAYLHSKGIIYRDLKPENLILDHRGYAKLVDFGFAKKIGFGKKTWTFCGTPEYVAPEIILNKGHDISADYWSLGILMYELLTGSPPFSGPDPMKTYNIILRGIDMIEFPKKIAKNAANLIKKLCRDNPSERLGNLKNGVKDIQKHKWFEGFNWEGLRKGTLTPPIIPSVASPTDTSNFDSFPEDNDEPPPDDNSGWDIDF
Chain of Adenosine receptor A2a (Homo sapiens) (P29274 whole entry): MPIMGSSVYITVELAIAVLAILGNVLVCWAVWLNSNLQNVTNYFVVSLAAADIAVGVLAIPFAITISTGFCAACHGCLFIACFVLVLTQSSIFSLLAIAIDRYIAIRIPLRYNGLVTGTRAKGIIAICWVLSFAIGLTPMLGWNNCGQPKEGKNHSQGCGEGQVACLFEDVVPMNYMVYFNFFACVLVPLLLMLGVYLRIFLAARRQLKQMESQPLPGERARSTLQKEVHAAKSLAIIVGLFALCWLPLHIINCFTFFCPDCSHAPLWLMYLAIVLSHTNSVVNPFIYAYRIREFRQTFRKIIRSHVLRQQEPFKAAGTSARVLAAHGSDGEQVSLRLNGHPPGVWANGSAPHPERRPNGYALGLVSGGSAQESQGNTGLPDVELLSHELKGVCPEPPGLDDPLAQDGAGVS
Chain of Fibroblast growth factor receptor 4 (Homo sapiens) (P22455 22-802 limits assumed): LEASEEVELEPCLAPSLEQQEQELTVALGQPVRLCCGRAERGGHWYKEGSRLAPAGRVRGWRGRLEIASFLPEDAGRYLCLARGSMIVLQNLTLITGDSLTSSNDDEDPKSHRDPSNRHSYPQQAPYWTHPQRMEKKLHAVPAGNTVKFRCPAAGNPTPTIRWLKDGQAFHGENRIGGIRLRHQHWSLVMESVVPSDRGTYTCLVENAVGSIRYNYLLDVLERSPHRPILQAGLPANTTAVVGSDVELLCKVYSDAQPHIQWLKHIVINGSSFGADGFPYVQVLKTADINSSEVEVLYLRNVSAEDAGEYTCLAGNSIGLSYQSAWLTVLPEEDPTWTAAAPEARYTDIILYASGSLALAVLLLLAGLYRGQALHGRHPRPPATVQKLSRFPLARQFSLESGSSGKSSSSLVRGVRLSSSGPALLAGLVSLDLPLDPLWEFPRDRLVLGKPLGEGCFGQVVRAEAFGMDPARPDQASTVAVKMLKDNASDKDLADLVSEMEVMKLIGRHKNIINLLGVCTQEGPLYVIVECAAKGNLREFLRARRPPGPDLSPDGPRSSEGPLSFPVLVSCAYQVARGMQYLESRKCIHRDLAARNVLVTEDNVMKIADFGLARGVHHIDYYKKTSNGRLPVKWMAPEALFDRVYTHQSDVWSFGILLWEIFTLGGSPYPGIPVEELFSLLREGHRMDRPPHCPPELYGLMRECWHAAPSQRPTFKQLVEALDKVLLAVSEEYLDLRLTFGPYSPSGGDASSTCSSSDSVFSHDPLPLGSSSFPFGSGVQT

SMILES | Ki [1] [nM] | inhibition [2] [%] | inhibition [3] [%] | inhibition [4] [%] | inhibition [5] [%] | inhibition [6] [%] | inhibition [7] [%] | inhibition [8] [%] | inhibition [9] [%] | inhibition [10] [%] | inhibition [11] [%] | inhibition [12] [%] | inhibition [13] [%] | inhibition [14] [%] | inhibition [15] [%] | IC50 [16] [nM] | Activity [17] [%] | Activity [18] [%] | Activity [19] [%]
CC(C)n1nc(-c2cnc(N)c(OC(F)(F)F)c2)cc1[C@H]1[C@@H]2CN(C3COC3)C[C@@H]21 | 3 | 0.6 | 12.8 | -2.3 | 9.8 | 32.7 | 1.2 | 17.1 | 8.7 | 3.6 | 9.3 | -4.5 | 1.6 | 2.8 | 0.1 | > 10000 | > 50 | > 50 | > 50
Nc1ncc(-c2cc([C@H]3[C@@H]4CN(C5COC5)C[C@@H]43)n(CC3CC3)n2)cc1C(F)(F)F | 4 | -7.9 | 16.3 | 1.5 | 31.5 | 15.9 | 6.3 | 21.1 | 18.6 | 17.2 | 2.5 | -4.7 | 11.7 | 2 | -1.1 | > 10000 | > 50 | > 50 | > 50
